We go through 3 compounds from paper PMC5651194 (Cellular signalling, 2017).

Assay [1] concerns CLL cells. Kind of assay: CLL apoptosis assay. Type of assay: cell-based, human. The following applies: 20μM, 48 h, median and standard deviation of three assays. Summed up:
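PBMC from heparinized blood of CLL patients, isolated on Histopaque 1077 and washed. Plated at 1 million cells/well in RPMI 1640 with 10% FBS, 20 mM L-glutamine and penicillin/streptomycin. Exposed to 20μM test compound or vehicle for 48 h at 37°C, 5% CO2. Harvested, stained 10 min at 37°C with Hoechst 33342 (0.25 μg/mL final), then analysed by flow cytometry.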

The subject of assay [2] is PDE4 and PDE7 relative to PDE2A and PDE11A. Kind of assay: Selectivity from in vitro PDE assays. The format is biochemical.
Assay [3] has as its target Human PDE4D2 (Homo sapiens, UniProt Q08499). Kind of assay: In vitro PDE assay. The format is biochemical. Summed up:
(§1)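 Radiolabelled cAMP hydrolysis with cAMP substrate at 40nM. Reactions stopped in linear phase with 0.2 M ZnSO4, hydrolysis limited to ~50% conversion. 5′-AMP precipitated with 0.25 N Ba(OH)2 and pelleted by centrifugation for 15 min. Supernatant radioactivity counted by scintillation.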

For assay [4], the target named is rat PDE4A5 (Rattus norvegicus, UniProt P54748). Kind of assay: Yeast-based HTS. The format is cell-based. To be noted: duplicate plates, OD600 after 48 h. The essentials: (§2)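 S. pombe gpa2Δ strains carrying the PKA-repressed fbp1-ura4+ reporter, with the PDE replacing endogenous Cgs2, grown in 5FOA medium. Compounds from 5 mg/mL stocks were pinned in. OD600 read after 48 h at 30°C. Run on duplicate plates; composite Z = replicate Z-score vector scaled by cosine correlation with the diagonal. Controls: 0.2% DMSO (negative), 5 mM cAMP (positive).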
rat PDE4A5, sequence (P54748 whole entry): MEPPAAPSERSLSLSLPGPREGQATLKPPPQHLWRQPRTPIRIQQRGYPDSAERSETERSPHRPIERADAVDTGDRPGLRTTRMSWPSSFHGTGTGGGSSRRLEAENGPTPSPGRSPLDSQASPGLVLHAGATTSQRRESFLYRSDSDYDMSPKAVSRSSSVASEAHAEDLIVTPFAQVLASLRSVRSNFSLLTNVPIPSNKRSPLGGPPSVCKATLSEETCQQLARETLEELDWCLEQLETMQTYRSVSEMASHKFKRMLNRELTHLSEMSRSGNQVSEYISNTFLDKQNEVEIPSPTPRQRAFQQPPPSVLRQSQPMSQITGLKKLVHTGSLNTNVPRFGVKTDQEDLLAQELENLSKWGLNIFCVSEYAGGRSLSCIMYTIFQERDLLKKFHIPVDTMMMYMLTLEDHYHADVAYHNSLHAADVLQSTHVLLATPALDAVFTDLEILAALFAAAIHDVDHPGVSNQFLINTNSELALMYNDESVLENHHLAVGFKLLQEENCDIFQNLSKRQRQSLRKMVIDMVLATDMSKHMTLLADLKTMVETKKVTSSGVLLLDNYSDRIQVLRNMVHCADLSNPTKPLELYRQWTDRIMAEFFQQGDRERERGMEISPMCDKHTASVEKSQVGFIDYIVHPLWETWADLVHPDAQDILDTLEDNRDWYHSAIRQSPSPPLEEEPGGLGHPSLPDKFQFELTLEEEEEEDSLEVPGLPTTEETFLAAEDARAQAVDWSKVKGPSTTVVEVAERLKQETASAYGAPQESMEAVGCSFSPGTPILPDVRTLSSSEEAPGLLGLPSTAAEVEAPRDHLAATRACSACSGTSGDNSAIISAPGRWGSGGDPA

The subject of assay [5] is S. pombe strain that expresses Git2 adenylyl cyclase and human PDE4B2. Kind of assay: Stationary phase viability of yeast. Type of assay: cell-based. To be noted: 10μM BC54, three days in stationary phase. Summed up:
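S. pombe CHP1346 (git2+ cgs2-2) transformants expressing PDE4B2 or no PDE, plus CHP1207 (git2Δ cgs2-2) with PDE4B2. Grown to stationary phase for three days in EMM-leucine ± 10μM test compound. Diluted 100-fold in YES, then four 10-fold serial dilutions. Spotted onto YES, grown at 30°C and photographed.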

For assay [6], the system named is IL-2 production by PMA-PHA stimulated Jurkat T cells. Kind of assay: IL-2 assay. The format is cell-based. To be noted: 20μM.
For assay [7], the target named is human PDE5A1 (Homo sapiens, UniProt O76074). Kind of assay: In vitro PDE assay. The format is biochemical. Summed up: (§3)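 Recombinant PDE (human PDE1C, PDE3B, PDE5A1, PDE8A, PDE9A2, PDE10A1, PDE11A4; rat PDE2A) incubated with radiolabelled cyclic nucleotide substrate. Stopped in linear phase with 0.2 M ZnSO4, hydrolysis ≤~50%. 5′-nucleotide precipitated with 0.25 N Ba(OH)2 and spun down for 15 min. Supernatant radioactivity measured by scintillation counting.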

Assay [8] addresses human PDE9A2 (Homo sapiens, UniProt O76083). The assay is described as follows: In vitro PDE assay. Type of assay: biochemical. Summed up: as §3
The target of assay [9] is human PDE1C (Homo sapiens, UniProt Q14123). Kind of assay: In vitro PDE assay. The format is biochemical. The essentials: as §3
For assay [10], the target named is murine PDE4B3 (Mus musculus, UniProt Q8VBU5). The assay is described as follows: Yeast-based HTS. The format is cell-based. The following applies: duplicate plates, OD600 after 48 h. The essentials: as §2
murine PDE4B3, sequence (Q8VBU5 1-721): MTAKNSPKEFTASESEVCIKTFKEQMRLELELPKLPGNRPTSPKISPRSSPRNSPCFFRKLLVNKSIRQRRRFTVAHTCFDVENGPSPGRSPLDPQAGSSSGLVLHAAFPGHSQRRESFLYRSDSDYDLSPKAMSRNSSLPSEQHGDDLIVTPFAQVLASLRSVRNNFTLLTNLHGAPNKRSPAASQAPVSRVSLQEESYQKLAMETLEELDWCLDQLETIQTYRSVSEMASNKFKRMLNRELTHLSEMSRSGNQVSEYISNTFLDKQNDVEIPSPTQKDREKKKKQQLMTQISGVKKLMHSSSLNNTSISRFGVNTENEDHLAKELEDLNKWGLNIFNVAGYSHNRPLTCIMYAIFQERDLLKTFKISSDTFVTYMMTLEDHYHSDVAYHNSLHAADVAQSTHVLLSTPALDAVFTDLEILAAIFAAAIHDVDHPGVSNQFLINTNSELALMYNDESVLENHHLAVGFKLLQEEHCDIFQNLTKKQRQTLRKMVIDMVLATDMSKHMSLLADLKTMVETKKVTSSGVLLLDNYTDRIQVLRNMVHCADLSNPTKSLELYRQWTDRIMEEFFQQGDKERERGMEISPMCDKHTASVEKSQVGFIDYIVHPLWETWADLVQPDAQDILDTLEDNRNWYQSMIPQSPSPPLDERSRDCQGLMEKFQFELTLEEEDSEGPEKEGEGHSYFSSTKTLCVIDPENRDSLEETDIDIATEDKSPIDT
Assay [11] has as its target Human PDE4B2 (Homo sapiens, UniProt Q07343). The assay is described as follows: In vitro PDE assay. The format is biochemical.
The subject of assay [12] is TNFα production by LPS-stimulated macrophage (U937 cells). The assay is described as follows: TNFα assay. The format is cell-based. To be noted: 20μM.
Assay [13] deals with rat PDE2A (Rattus norvegicus, UniProt Q01062). The assay is described as follows: In vitro PDE assay. Type of assay: biochemical. The essentials: as §3
Assay [14] has as its target mutant PDE4B2^T407A catalytic domain (Homo sapiens, UniProt Q07343, T579A). Kind of assay: In vitro enzyme assay, catalytic domain purified from E. coli. Type of assay: biochemical.
Assay [15] has as its target human PDE3B (Homo sapiens, UniProt Q13370). Kind of assay: In vitro PDE assay. The format is biochemical. Summed up:
as §3

The target of assay [16] is murine PDE4A1 (Mus musculus, UniProt O89084). The assay is described as follows: Yeast-based HTS. The format is cell-based. The following applies: duplicate plates, OD600 after 48 h. The essentials:
as §2

The target in assay [17] is human PDE7A (Homo sapiens, UniProt Q13946). Kind of assay: In vitro PDE assay. The format is biochemical. The essentials:
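Human PDE7 enzymes (PDE7A recombinant) assayed with 10nM cAMP substrate. Stopped during linear phase with 0.2 M ZnSO4, conversion kept near 50%. Product 5′-AMP removed by 0.25 N Ba(OH)2 precipitation and 15 min centrifugation. Remaining supernatant radioactivity read in scintillation fluid.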

The target in assay [18] is PDE7B (Homo sapiens, UniProt Q9NP56). Kind of assay: In vitro PDE assay. Type of assay: biochemical.
The target in assay [19] is human PDE10A1 (Homo sapiens, UniProt Q9Y233). The assay is described as follows: In vitro PDE assay. Type of assay: biochemical. The essentials: as §3
human PDE10A1, sequence (Q9Y233 1-779 isoform Q9Y233-1): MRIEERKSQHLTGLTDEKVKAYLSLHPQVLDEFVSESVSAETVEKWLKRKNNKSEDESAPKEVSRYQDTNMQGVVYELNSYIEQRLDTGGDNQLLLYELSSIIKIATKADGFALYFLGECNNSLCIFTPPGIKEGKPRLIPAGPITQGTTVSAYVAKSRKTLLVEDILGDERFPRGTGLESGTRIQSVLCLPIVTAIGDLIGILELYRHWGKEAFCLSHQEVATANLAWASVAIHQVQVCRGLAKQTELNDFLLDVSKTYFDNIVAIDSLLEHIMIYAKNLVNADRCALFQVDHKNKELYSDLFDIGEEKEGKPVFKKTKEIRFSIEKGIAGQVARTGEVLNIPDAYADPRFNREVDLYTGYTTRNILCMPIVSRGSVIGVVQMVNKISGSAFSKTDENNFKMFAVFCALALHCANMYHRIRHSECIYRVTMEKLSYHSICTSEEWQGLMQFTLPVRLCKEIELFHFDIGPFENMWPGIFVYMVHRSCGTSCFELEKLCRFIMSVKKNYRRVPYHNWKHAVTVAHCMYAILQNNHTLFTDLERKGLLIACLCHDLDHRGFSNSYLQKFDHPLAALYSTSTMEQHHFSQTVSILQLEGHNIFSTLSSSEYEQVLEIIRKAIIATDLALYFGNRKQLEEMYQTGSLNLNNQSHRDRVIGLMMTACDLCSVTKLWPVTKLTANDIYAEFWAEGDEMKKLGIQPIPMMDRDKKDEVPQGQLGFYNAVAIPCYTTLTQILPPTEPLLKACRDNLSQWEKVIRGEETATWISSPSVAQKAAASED
The target of assay [20] is human PDE8A (Homo sapiens, UniProt O60658). Kind of assay: In vitro PDE assay. Type of assay: biochemical. Summed up:
as §3

For assay [21], the system named is PDE8A. To be noted: not a hit; cited from earlier work.
Assay [22] addresses human PDE11A4 (Homo sapiens, UniProt Q9HCR9). Kind of assay: In vitro PDE assay. The format is biochemical. The essentials:
as §3

Assay [23] has as its target Human PDE4A10 (Homo sapiens, UniProt P27815). The assay is described as follows: In vitro PDE assay. The format is biochemical. The essentials:
as §1

The subject of assay [24] is yeast strains that express human PDE4A1, PDE4B2, PDE4D3, PDE7A1 or PDE7B1. The assay is described as follows: 5FOA growth assay, dose response. Type of assay: cell-based. To be noted: dose response 0.05 μM to 50 μM.
Assay [25] deals with PDE11A. The following applies: very weak hit; cited from earlier work.
Assay [26] addresses human PDE7A1 (Homo sapiens, UniProt Q13946). The assay is described as follows: Yeast-based HTS. Type of assay: cell-based. The following applies: duplicate plates, OD600 after 48 h. Summed up: as §2
For assay [27], the system named is PDE7B. To be noted: cited from earlier work.
Assay [28] relates to PDE7A. To be noted: cited from earlier work.

human PDE9A2, sequence (O76083 1-533 isoform O76083-2): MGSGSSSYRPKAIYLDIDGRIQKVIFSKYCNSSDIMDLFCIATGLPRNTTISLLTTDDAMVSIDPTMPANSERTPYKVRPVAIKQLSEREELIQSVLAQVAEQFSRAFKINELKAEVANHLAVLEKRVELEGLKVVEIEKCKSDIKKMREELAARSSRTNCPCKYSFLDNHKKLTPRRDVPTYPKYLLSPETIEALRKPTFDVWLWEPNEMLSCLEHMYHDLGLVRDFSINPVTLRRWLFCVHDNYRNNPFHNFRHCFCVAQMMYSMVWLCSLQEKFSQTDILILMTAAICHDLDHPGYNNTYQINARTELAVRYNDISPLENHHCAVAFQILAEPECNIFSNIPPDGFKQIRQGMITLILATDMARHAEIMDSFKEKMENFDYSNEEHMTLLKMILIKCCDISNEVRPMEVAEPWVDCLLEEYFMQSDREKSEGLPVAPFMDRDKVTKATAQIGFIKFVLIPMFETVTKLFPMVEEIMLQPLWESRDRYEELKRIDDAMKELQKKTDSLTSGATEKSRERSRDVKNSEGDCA
human PDE7A, sequence (Q13946 whole entry): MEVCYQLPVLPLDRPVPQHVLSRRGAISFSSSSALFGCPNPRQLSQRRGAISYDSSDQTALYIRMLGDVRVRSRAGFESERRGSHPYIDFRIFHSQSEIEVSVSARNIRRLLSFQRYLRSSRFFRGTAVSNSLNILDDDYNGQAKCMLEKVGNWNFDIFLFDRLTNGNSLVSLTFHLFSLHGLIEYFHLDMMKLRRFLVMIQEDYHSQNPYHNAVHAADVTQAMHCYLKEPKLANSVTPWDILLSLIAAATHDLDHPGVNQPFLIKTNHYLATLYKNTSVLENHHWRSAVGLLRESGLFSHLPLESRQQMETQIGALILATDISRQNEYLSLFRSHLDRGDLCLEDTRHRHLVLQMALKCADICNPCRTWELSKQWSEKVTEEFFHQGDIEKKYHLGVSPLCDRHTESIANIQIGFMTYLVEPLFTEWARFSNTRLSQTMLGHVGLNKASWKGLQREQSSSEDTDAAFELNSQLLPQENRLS
human PDE7A1, sequence (Q13946 whole entry): as above
Human PDE4B2, sequence (Q07343 324-659): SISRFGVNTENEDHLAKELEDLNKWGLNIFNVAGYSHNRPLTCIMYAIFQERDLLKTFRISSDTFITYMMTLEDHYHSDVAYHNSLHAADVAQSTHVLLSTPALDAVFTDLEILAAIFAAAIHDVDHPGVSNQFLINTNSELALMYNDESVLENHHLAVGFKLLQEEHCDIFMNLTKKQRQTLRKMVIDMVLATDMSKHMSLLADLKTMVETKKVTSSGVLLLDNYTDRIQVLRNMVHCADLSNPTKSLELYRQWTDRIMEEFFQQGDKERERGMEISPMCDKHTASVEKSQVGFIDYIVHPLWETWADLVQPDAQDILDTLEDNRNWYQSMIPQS
human PDE11A4, sequence (Q9HCR9 whole entry): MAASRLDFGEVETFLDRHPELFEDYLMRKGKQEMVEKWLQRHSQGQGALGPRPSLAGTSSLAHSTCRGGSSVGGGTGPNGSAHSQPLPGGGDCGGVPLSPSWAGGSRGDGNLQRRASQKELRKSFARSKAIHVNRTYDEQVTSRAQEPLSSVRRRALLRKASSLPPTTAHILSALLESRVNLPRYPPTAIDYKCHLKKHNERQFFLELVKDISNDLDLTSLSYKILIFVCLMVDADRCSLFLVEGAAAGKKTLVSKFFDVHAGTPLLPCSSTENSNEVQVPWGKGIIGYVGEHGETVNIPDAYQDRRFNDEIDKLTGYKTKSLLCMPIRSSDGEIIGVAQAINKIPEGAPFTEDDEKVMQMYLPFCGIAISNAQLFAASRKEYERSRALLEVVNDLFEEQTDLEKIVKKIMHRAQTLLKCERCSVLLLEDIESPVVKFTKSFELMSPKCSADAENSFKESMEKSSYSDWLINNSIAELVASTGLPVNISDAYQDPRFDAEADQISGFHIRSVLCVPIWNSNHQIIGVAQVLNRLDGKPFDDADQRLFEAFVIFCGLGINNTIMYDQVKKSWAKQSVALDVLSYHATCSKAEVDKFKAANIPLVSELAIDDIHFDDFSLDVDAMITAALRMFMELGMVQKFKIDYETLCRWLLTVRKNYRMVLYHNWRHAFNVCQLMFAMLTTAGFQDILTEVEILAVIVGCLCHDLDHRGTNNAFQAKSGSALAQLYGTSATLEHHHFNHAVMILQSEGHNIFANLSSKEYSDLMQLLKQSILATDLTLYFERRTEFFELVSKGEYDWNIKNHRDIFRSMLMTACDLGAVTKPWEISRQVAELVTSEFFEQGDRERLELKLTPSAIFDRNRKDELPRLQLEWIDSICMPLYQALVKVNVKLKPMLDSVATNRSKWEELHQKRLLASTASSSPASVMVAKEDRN
Human PDE4D2, sequence (Q08499 388-713): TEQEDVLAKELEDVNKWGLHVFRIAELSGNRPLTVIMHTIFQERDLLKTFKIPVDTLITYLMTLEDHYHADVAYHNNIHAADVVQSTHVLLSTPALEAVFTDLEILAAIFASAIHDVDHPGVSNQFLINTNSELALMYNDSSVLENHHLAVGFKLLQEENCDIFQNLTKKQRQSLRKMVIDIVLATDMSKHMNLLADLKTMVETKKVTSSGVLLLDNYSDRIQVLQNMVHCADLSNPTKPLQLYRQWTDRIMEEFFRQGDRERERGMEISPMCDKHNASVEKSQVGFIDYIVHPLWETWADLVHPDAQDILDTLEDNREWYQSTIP
mutant PDE4B2^T407A catalytic domain, sequence (Q07343 324-659 T579A): as the sequence (Q07343 324-659) above, with T256A counted along it

On to `COc1ccc(C2CNC(=O)C2)cc1OC1CCCC1` (stereo not drawn) [rolipram], for which the figures for the CLL apoptosis in [1] (Patient 1), in assay [1] (Patient 2) and in assay [1] (Patient 3) were 76.7±0.76, 35.6±0.7 and 20.3±2.18, respectively.
For `CCOC(=O)c1cc2c(=O)n3ccccc3nc2n(C2CCCCC2)/c1=N\C(C)=O` [BC54, ethyl (2Z)-2-(acetylimino)-1-cyclohexyl-5-oxo-1,5-dihydro-2H-dipyrido[1,2-a:2′,3′-d] pyrimidine-3-carboxylate], in assay [2], the “selectivity for PDE4 and PDE7 relative to PDE2A and PDE11A” value is listed as “greater than 20 fold”. Also, the half-maximal inhibitory concentration (IC50) (usually the concentration at which inhibition is half-maximal) in [3] is 50 to 110 nM; in assay [7], over 10000 nM; in assay [8], over 10000 nM; in [9], over 10000 nM; in assay [11] it was 50 to 110 nM; in assay [13], about 3000 nM. For the same compound, the IC50 was 124 ± 8.8 nM in [14]; over 10000 nM in [15]; 140 nM in [17]; 140 nM in assay [18]; over 10000 nM in assay [19]; over 10000 nM in assay [20]. In addition, the IC50 in assay [22] is about 3000 nM; in [23] it was 50 to 110 nM. The “Composite Z score” value is reported as over 40 in [4]; over 40 in [10]; over 40 in [16]; −2.35 in [21]; 7.74 in assay [25]; over 40 in [26]. Further, the “reduction of stationary phase viability” value in assay [5] is listed as “approximately ten-fold”. The IL-2 production result in assay [6] is “significantly reduces”. Moreover, the TNFα production entry in assay [12] is on record as “significantly reduces”. Also, the CLL apoptosis turned out to be 87.3±0.76 in assay [1] (Patient 1), 58.8±3.12 in [1] (Patient 2) and 39.8±1.79 in [1] (Patient 3). For the same compound, the “potency in 5FOA growth assay” value in assay [24] is given as “significant potency at sub-micromolar concentrations”.
Consider `Cc1ccc([N+](=O)[O-])cc1S(=O)(=O)N(C)C` [BRL50481, 3-(N,N-dimethylsulfonamido)-4-methyl-nitrobenzene], for which the IC50 was 12100 nM in assay [27] and 150 nM in [28]. Moreover, the CLL apoptosis in assay [1] (Patient 1) is listed as 52.5±0.78; in assay [1] (Patient 2) it was 26.3±1.02; in assay [1] (Patient 3) it was 5.1±0.72.
